Activity calls are given as the source filed them. The rule behind the calls is not given here.

The test system of one data set is HT-29. Briefly: Antiproliferative activity against human HT-29 cells assessed as reduction in cell viability after 72 hrs by CellTiter-Glo assay. The following applies: HT-29, 72 h. It is filed as functional, cell-based. A digest of the protocol:
(§1)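 Cells seeded in 96-well plates, left overnight at 37°C, then exposed to a range of test concentrations for 72 h. Viability read by CellTiter-Glo luminescence; IC50 from four-parameter curve fit. Lines kept at 37°C, 5% CO2, in recommended growth medium.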

The next data set deals with MDA-MB-468. Put plainly: Antiproliferative activity against human MDA-MB-468 cells assessed as reduction in cell viability after 72 hrs by CellTiter-Glo assay. As to conditions: MDA-MB-468, 72 h. It is filed as functional, cell-based. A digest of the protocol: as §1
Background: Cellular ATP, detected with luciferase, serves as a proxy for viable cell number.

In the next data set the test system is SU-DHL-1. Put plainly: Antiproliferative activity against human SU-DHL-1 cells assessed as reduction in cell viability after 72 hrs by CellTiter-Glo assay. It is filed as functional, cell-based. The following applies: SU-DHL-1, 72 h. A digest of the protocol: as §1
For a further data set, the system named is A549. Put plainly: Antiproliferative activity against human A549 cells assessed as reduction in cell viability after 72 hrs by CellTiter-Glo assay. The following applies: A549, 72 h. It is filed as functional, cell-based. A digest of the protocol:
as §1

Another data set has as its system MCF7. Briefly: Induction of cell cycle arrest in human MCF7 cells assessed as decrease in cells accumulation at G2/M phase at 0.03 to 10 uM incubated for 24 to 48 hrs by propidium iodide staining based flow cytometric analysis. It is filed as functional. The following applies: dose 0.03-10 µM, time lower 24.0 hrs, time upper […]. A digest of the protocol:
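COLO 205, MCF-7 or NCI-H929 cells seeded in 96-well plates overnight at 37°C, then exposed to DMSO or increasing compound concentrations for 24 or 48 h. Fixed and stained with propidium iodide (Vindelov method), then analysed by flow cytometry for sub-G1, G1, S and G2-M fractions. Experiment repeated twice.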
Background: A flow cytometer gives signals particle by particle.

The nature of data set [1]: Antitumor activity against mouse NIH-3T3/LISN cells implanted in nu/nu CD-1 mouse assessed as reduction in tumor growth at 30 mg/kg, po for 21 days relative to control. As to conditions: 504 h, time 21 day, read-out: TGI. It is filed as functional. A digest of the protocol: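 Exponentially growing cells implanted s.c. in the right flank of 8–10-wk-old female athymic nu/nu CD-1 mice. At 150–200 mm3, block-randomized by tumor size into groups of eight. Oral dosing once or twice daily for 21 d; vehicle 20% sulfobutylether-β-cyclodextrin, pH 3.5. Calipers twice weekly; volume = length×width²/2. Growth inhibition = 100×[1 − treated growth/vehicle growth].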

Data set [2] can be described thus: In vivo inhibition of IGF1R in mouse NIH-3T3/LISN cells implanted in IGF1-stimulated nu/nu CD-1 mouse assessed as reduction in IGF1R phosphorylation at 30 mg/kg, po pretreated for 24 hrs followed by IGF1 stimulation and measured after 10 min […] relative to control. It is filed as functional. The following applies: 24.17 h, time 1450 min. A digest of the protocol: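 Time course: tumor-bearing female nu/nu CD-1 mice, three per group, given a single oral 30 mg/kg dose or vehicle. IGF-I given 10 min before blood and tumor collection at each time point. Tumor phospho-IGF-IR/total IGF-IR measured by capture-plate europium phosphotyrosine assay and expressed as % of ligand-stimulated control.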

Data set [3] deals with Inhibitor of nuclear factor kappa-B kinase subunit beta (Homo sapiens, UniProt O14920). Briefly: Inhibition of IKK2 (unknown origin).
The target of data set [4] is Mitogen-activated protein kinase 14 (Homo sapiens, UniProt Q16539). Put plainly: Inhibition of P38alpha (unknown origin).
Data set [5] deals with Serine/threonine-protein kinase BRSK1 (Homo sapiens) (UniProt Q8TDC3). Briefly: Inhibition of N-terminal 6His-tagged recombinant human BrSK1 (2 to end residues) expressed in baculovirus infected Sf21 cells at 0.3 uM by filter binding assay relative to control. Put shortly: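 KinaseProfiler panel of 233 kinases: radiometric filter-binding activity assays with compound at 0.3 or 3 µmol/L. Read-out is percent inhibition.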

For data set [6], the target named is Mitogen-activated protein kinase 1 (Homo sapiens) (UniProt P28482). Briefly: Inhibition of N-terminal GST-tagged recombinant human MAPK2 expressed in Escherichia coli at 0.3 uM by filter binding assay relative to control. Put shortly: (§2)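 Outsourced single-concentration screen in a commercial panel of 233 protein kinases, run as radiometric filter-binding activity assays. Test agent was tested at 0.3 or 3 µmol/L, as given in each line, from a 10 mmol/L DMSO stock. Activity is expressed as percent inhibition relative to control.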

The target of data set [7] is Protein kinase C iota type (Homo sapiens) (UniProt P41743). Put plainly: Inhibition of N-terminal His6-tagged recombinant full-length human PKCiota expressed in Sf21 cells at 0.3 uM by filter binding assay relative to control. A digest of the protocol:
as §2

Data set [8] has as its target Serine/threonine-protein kinase tousled-like 2 (Homo sapiens) (UniProt Q86UE8). Briefly: Inhibition of N-terminal 6His-tagged recombinant human TLK2 (388 to end residues) expressed in baculovirus infected Sf21 cells at 0.3 uM by filter binding assay relative to control. A digest of the protocol:
as §2

The target in data set [9] is LIM domain kinase 1 (Homo sapiens) (UniProt P53667). Put plainly: Inhibition of N-terminal 6His-tagged recombinant human LIMK1 (285 to 638 residues) expressed in baculovirus infected Sf21 cells at 3 uM by filter binding assay relative to control. A digest of the protocol: as §2
Data set [10] concerns the target Insulin receptor (Mus musculus) (UniProt P15208). The following applies: CD-1, dose >= 30.0 mg/kg, route po, time 242.0 min.
Data set [11] can be described thus: Toxicity in nu/nu CD-1 mouse xenografted with human COLO 205 cells assessed as reduction in body weight at 30 mg/kg, po for 21 days relative to control. Also on record: scale not given: the % may be the effect or the level left. As to conditions: in vivo, 504 h. On the technique in general: A xenograft is tissue or cells of one species grown in another, often human tumour cells in immunodeficient mice.

Sequence of Mitogen-activated protein kinase 1 (Homo sapiens) (P28482 whole entry): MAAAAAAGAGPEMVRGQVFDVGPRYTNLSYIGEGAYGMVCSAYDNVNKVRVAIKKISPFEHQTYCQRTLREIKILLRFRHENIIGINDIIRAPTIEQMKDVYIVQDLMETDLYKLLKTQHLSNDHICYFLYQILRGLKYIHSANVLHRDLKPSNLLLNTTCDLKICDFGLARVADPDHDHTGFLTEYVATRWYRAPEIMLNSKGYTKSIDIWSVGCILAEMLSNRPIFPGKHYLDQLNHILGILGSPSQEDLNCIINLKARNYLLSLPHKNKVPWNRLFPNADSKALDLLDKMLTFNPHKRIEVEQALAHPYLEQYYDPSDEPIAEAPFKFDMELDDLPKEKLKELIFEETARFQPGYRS
Sequence of Insulin receptor (Mus musculus) (P15208 28-748 limits assumed): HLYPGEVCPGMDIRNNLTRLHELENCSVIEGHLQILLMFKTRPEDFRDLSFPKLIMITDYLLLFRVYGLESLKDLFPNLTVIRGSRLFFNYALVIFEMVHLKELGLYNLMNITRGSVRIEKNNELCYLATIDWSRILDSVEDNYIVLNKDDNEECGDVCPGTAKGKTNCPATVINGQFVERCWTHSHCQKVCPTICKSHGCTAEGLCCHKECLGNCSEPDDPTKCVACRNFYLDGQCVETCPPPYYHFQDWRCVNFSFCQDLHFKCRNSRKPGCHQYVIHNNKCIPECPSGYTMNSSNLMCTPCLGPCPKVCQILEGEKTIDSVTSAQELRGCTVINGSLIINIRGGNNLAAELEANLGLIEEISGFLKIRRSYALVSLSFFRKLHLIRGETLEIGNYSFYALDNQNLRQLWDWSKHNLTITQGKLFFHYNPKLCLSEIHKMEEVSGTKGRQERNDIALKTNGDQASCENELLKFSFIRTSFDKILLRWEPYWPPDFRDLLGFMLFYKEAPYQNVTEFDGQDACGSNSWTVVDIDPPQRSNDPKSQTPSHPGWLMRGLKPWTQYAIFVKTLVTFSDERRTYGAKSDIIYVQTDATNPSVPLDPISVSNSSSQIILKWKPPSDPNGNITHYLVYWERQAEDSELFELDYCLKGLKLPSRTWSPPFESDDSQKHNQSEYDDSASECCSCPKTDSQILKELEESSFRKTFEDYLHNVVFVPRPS
Sequence of Insulin receptor (Mus musculus) (P15208 753-1372 limits assumed): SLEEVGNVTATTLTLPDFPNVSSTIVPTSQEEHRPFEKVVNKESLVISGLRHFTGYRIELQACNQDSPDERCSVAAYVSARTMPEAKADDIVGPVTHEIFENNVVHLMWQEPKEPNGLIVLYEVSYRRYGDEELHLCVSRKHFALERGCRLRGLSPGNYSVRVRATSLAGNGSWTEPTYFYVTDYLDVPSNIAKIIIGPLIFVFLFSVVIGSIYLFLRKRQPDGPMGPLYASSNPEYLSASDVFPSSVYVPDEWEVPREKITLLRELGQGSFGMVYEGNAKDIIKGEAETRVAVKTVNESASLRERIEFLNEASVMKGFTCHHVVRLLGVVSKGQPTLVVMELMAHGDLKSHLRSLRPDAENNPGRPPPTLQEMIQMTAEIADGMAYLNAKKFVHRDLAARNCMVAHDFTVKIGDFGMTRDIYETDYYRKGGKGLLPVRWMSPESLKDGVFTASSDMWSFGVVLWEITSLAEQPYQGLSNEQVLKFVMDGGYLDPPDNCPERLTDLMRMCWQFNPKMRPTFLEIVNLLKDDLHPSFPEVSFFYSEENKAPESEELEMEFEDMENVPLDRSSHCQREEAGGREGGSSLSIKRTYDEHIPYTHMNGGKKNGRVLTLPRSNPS
Sequence of Serine/threonine-protein kinase BRSK1 (Homo sapiens) (Q8TDC3 whole entry): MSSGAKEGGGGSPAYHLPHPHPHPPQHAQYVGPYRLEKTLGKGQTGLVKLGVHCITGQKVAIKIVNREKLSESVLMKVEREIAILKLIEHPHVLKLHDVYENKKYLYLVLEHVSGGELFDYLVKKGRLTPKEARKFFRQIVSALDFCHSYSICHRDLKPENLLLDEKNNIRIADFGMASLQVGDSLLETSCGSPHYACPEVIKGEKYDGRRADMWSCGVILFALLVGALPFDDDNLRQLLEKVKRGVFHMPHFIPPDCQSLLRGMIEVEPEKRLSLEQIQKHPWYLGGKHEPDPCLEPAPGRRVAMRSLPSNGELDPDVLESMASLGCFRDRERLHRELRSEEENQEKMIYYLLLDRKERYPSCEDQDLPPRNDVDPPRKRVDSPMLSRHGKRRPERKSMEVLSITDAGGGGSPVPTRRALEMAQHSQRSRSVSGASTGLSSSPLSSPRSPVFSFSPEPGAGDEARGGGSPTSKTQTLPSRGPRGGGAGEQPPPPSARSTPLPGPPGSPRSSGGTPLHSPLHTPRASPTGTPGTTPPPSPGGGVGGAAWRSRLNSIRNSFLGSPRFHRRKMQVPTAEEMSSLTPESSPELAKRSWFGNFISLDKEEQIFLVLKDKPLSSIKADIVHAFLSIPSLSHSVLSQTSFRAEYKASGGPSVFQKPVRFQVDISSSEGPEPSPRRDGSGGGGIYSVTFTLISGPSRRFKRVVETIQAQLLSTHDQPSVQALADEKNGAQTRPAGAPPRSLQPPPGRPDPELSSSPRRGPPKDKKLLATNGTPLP
Sequence of LIM domain kinase 1 (Homo sapiens) (P53667 whole entry, looked up, the tested form may be a part): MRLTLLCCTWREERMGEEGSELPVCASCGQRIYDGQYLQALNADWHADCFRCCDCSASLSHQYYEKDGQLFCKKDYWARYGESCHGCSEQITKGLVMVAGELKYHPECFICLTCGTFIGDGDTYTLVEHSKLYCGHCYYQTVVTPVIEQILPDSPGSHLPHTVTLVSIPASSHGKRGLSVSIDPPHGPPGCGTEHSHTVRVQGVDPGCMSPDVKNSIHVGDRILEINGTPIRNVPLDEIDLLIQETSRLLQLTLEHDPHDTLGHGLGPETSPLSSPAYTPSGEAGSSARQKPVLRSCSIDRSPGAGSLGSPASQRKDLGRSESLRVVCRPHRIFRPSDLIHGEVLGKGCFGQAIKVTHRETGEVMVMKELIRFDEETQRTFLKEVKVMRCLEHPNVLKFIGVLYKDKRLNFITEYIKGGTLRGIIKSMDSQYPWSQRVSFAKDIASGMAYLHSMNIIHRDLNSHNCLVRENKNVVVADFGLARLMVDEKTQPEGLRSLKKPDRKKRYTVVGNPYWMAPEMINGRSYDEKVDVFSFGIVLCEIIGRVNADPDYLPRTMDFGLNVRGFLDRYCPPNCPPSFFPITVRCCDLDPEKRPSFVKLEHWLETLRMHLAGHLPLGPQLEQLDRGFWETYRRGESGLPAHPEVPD
Sequence of Mitogen-activated protein kinase 14 (Q16539 whole entry): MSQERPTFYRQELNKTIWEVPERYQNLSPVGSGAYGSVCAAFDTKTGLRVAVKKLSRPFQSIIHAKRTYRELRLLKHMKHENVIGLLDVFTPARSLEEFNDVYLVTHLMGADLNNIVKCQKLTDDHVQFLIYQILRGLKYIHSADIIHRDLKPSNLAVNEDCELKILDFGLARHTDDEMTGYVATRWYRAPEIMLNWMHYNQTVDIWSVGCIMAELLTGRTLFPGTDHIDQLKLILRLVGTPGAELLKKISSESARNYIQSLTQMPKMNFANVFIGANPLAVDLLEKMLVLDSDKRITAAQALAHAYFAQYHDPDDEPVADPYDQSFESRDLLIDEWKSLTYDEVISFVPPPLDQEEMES
Sequence of Inhibitor of nuclear factor kappa-B kinase subunit beta (O14920 whole entry): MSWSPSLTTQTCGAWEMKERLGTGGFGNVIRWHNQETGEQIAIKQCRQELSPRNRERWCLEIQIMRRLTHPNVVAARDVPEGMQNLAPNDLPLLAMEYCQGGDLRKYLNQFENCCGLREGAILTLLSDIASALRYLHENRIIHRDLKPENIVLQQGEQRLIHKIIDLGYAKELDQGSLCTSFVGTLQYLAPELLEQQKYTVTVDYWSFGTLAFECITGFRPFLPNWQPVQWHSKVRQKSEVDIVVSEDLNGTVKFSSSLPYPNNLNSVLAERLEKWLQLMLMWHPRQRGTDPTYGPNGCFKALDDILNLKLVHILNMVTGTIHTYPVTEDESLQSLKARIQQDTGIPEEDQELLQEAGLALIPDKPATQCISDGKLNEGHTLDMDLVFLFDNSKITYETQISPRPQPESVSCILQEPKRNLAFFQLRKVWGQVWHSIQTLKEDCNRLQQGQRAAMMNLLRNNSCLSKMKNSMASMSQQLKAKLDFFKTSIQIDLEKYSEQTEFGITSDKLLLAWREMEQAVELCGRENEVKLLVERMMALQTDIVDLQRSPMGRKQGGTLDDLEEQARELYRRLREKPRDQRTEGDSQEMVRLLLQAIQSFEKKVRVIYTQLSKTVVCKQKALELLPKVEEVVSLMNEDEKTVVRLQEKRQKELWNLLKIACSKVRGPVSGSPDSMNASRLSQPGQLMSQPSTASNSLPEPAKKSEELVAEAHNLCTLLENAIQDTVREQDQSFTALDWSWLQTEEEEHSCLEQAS
Sequence of Protein kinase C iota type (Homo sapiens) (P41743 whole entry): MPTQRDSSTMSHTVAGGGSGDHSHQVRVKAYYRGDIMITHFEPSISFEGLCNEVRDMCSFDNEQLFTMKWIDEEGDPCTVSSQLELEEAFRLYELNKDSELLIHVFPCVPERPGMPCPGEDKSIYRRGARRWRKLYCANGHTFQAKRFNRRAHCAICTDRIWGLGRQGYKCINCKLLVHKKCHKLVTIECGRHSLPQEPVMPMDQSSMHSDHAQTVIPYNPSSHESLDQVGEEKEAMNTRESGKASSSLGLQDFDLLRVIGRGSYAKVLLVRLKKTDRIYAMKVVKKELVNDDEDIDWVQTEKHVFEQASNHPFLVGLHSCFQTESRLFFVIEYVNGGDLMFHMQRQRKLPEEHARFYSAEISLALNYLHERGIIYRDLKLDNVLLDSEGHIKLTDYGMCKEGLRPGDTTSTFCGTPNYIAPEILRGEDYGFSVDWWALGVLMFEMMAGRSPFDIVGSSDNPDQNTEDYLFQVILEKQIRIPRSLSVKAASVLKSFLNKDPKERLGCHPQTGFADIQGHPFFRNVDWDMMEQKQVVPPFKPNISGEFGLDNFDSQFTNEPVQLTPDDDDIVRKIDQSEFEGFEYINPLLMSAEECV

As for `CCc1cc(Nc2nccc(-c3c(-c4ccc(OC)c(C(=O)Nc5c(F)cccc5F)c4)nc4ccccn34)n2)c(OC)cc1N1CCC(N2CCN(S(C)(=O)=O)CC2)CC1`, the IC50 – broadly, the concentration at which inhibition is half-maximal – is 0.104 µM with HT-29; above 20 µM in the data set on MDA-MB-468; above 30 µM in the data set with SU-DHL-1; above 20 µM with A549; 13 µM in data set [3]; 10 µM in data set [4]. For the same compound, the outcome with MCF7 was Active. Also, the values for the inhibition in vivo at 30 mg/kg in data set [1] and in data set [2] were 56% and 76%, respectively. Besides, the inhibition (commonly the drop in the measured response relative to a control, in per cent) is 0% in [5]; -10% in data set [6]; 0% in data set [7]; 0% in [8]; 18% in data set [9]. Also, the inhibition entry in data set [10] is “Active”. Besides, the Activity in data set [11] is recorded as 5%.

Values taken from ChEMBL document CHEMBL5678798 (Clin Cancer Res, 2009).
